# Reference: PMC11755176 (ACS Omega, 2025)
# What was measured:
# HeLa cells = assay: Apoptosis analysis; format: cell-based, human; conditions: both tested concentrations, Figure 4C,D
# [1] = tested on: nonsmall cell lung cancer cells (A549); assay: MTT cytotoxicity assay, A549; format: cell-based; conditions: for IC50 A549: MTT assay, 72 h incubation, mean ± SD of three independent experiments; for IC50: Homo sapiens, A549, 72 h, read-out: IC50 A549
# How it was run: (§1)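 Cells kept in DMEM with 10% FBS and 1% penicillin-streptomycin at 37 °C, 5% CO2. Seeding: A549 5 × 10^3, HeLa 1 × 10^3, Vero 2 × 10^3 cells/well. After 16−18 h, medium replaced with graded compound concentrations for 72 h. MTT 0.5 mg/mL for 3 h; formazan dissolved in DMSO; A570 (reference 630 nm). IC50 by nonlinear regression; doxorubicin positive control.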
# [2] = tested on: NCI-H187 cancer cell line; conditions: previously reported; cited from earlier work
# [3] = tested on: HCT 116 colorectal cancer cells; conditions: cited from earlier work
# Vero cells = assay: MTT cytotoxicity assay, Vero; format: cell-based; conditions: 72 h incubation, mean ± SD of three independent experiments
# How it was run: as §1
# [4] = tested on: human cervical carcinoma cells (HeLa); assay: MTT cytotoxicity assay, HeLa; format: cell-based; conditions: 72 h incubation, mean ± SD of three independent experiments
# How it was run: as §1
# A549 cells = assay: Apoptosis analysis; format: cell-based; conditions: compared to untreated, Figure 4A,B
SMILES,IC50 A549 [1],IC50 HeLa [4],IC50 [1] [µM],further results
"O=C1C[C@@H](c2ccccc2)Oc2cc(O)cc(O)c21 [Compound 4, pinocembrin]",inactive,–,–,apoptosis induction (in words) (HeLa cells): increased apoptotic cells in a dose-dependent manner; IC50 NCI-H187 [2]: inactive; cytotoxic activity (in words) [3]: exhibit cytotoxic activity
"O=C1C[C@@H](c2ccccc2)Oc2cc(O)c(Cc3ccccc3O)c(O)c21 [Compound 5, isochamanetin]",inactive,inactive,–,IC50 Vero (Vero cells): inactive
"O=C1C[C@@H](c2ccccc2)Oc2c(Cc3ccccc3O)c(O)c(Cc3ccccc3O)c(O)c21 [Compound 7, dichamanetin]",–,inactive,14.9 ± 0.6,apoptosis induction (in words) (A549 cells): moderate level of apoptosis
"COc1cccc2c1C(=O)c1c(O)c3c(c(O)c1C2=O)C[C@@](O)(C(=O)CO)C[C@@H]3O[C@H]1C[C@H](N)[C@H](O)[C@H](C)O1 [doxorubicin, reference compound]",–,–,0.04,–
